Assay [1] is described as follows: Inhibition of human His-tagged LIN28A (16 to 187 residues) interaction with FAM-labelled preE-let-7f-1 miRNA (unknown origin) pretreated with protein for 30 mins followed by miRNA addition and measured after 15 mins by fluorescence polarization assay. The gist of the method:
(§1)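 LIN28A (residues 16–187) purified by nickel affinity chromatography; tested both His-tagged and with tag removed by TEV protease. Protein titrated into FAM-labeled preE-let-7f-1, FP read alongside total fluorescence. Unlabeled preE-let-7f-1 as positive control. Dose–response over eight concentrations, top 60 μM or 30 μM, in quadruplicate; some IC50s extrapolated from the observed curves.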
(Fluorescence polarisation rises when a labelled molecule tumbles more slowly, as on binding a larger partner.)

Assay [2] can be described thus: Stabilization of interaction of GST-fused C-terminal region of PMA2 YDI (unknown origin)/eGFP-fused tobacco 14-3-3 expressed in Escherichia coli incubated for 2 hrs by fluorescence based analysis relative to PPI-1.
Assay [3] relates to JAR. As to the kind of experiment: Inhibition of LIN28/let-7 miRNA interaction in human JAR cells assessed as increase in cellular let-7g mature miRNA level at 5 to 20 uM measured after 24 hrs by RT-qPCR analysis. Format: cell-based. To be noted: dose 5-20 µM.
Assay [4] concerns the target T1, Protein lin-28 homolog A (Homo sapiens) (UniProt Q9H9Z2).
T1 sequence (whole entry): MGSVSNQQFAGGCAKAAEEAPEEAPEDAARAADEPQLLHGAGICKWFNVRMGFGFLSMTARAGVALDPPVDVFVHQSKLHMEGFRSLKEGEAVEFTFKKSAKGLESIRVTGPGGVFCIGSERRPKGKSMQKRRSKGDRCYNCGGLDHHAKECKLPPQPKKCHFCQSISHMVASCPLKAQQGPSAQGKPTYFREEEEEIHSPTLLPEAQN
The assay can be described thus: Inhibition of LIN28A cold shock domain (16 to 126 residues) (unknown origin) assessed as increase in thermal stability measured after 45 mins by differential scanning fluorimetry. To be noted: dose 0.78-100 µM. In general terms: Differential scanning fluorimetry follows unfolding on heating by fluorescence.

Assay [5] is described as follows: Inhibition of human His-tagged LIN28A (16 to 187 residues) interaction with mouse preE-let-7f-Cy3 miRNA pretreated with protein for 2 hrs followed by incubation with miRNA and measured after 15 mins by EMSA method. Conditions: time 135.0 min. (Mobility shift assays separate free from complexed probe on a gel.)
In assay [6] the test system is JAR. As to the kind of experiment: Inhibition of LIN28/let-7 miRNA interaction in human JAR cells assessed as increase in cellular let-7a mature miRNA level at 5 to 20 uM measured after 24 hrs by RT-qPCR analysis. Format: cell-based. Conditions: dose 5-20 µM.
Assay [7] in a line: Inhibition of LIN28 (unknown origin) expressed in Escherichia coli BL21 (DE3) Rosetta interaction with FAM-labelled preE-let-7 miRNA (unknown origin) by fluorescence polarization assay. Also on record: species or system Homo sapiens. The gist of the method:
as §1

Assay [8] can be described thus: Stabilization of interaction of GST-fused C-terminal region of PMA2 YDI (unknown origin)/eGFP-fused tobacco 14-3-3 expressed in Escherichia coli incubated for 2 hrs by fluorescence based analysis.
Assay [9] is described as follows: Inhibition of human His-tagged LIN28A(16 to 187 residues) interaction with mouse preE-let-7f-Cy3 miRNA at 2.5 to 75 uM pretreated with protein for 2 hrs followed by incubation with miRNA and measured after 15 mins by EMSA method relative to control. To be noted: dose 2.5-75 µM, time 135.0 min.

The source made the active and inactive calls. The rule behind the calls is not given here.

For `COc1ccc(C(=O)C2=C(O)C(=O)N(c3ccc(O)c(C(=O)O)c3)C2c2ccc(C(=O)O)cc2)cc1` (configuration not stated), the half-inhibitory concentration (IC50) in assay [1] came to 30 µM.

Consider `O=C(O)c1ccc(C2C(C(=O)c3ccccc3)=C(O)C(=O)N2c2ccc(O)c(C(=O)O)c2)cc1` (configuration not stated), for which, in [2], the Activity was less than 30%. Turning to `O=C(C1=C(O)C(=O)N(c2ccc(O)c(C(=O)O)c2)C1c1ccc(-c2nccs2)cc1)c1ccc(Br)cc1` (configuration not stated), the results for the Activity in assay [2] and in assay [4] were less than 30% and “Dose-dependent effect”, respectively. Also, the inhibition entry with JAR [3] and in the assay on JAR [6] was “Active” throughout. Further, the inhibition entry in assay [5] is “Dose-dependent effect”.

In assay [7], `CCOc1cccc2c1N[C@@H](c1ccc(C(=O)O)cc1)[C@H]1CC=C[C@@H]21` yielded a half-maximal inhibitory concentration (IC50) of 7 µM. `O=C(O)c1cccc(N2C(=O)C(O)=C(C(=O)c3ccccc3)C2c2ccc(-c3nccs3)cc2)c1` (configuration not stated): the IC50 in assay [1] stood at 30 µM.

The molecule `O=C(C1=C(O)C(=O)N(c2ccc(O)c(C(=O)O)c2)C1c1ccc([N+](=O)[O-])cc1)c1ccccc1` (configuration not stated) came in with a concentration giving a half-maximal response (EC50) in assay [8] of 100 µM. Take `O=C(O)c1ccc(C2C(C(=O)c3ccc(Br)cc3)=C(O)C(=O)N2c2ccc(O)c(C(=O)O)c2)cc1` (configuration not stated): the half-inhibitory concentration (IC50) in assay [1] was found to be 30 µM.

Consider `O=C(O)c1cccc(N2C(=O)C(O)=C(C(=O)c3ccc(Br)cc3)C2c2ccc(-c3nccs3)cc2)c1` (configuration not stated), for which the inhibition result in assay [9] was “inactive”.

What is called IC50 is the concentration at which inhibition is half-maximal. As usually defined, the EC50 is the midpoint of the concentration-response curve. A low value points to a more potent agent.
